High-throughput results (PubChem BioAssay)
Compounds with a hit are over-represented: about 3% of the library has one in this group of screens.
Myeloid diff 2 = compounds promoting myeloid differentiation; ER-HoxA9 myeloid progenitors, lysozyme-GFP differentiation, flow cytometry; calls only at 10 µM; 360,000 tested, 1% active; AID 624256;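 active = normalized GFP-positive differentiation at or above the plate's own cutoff, the solvent-only control mean plus 3 SD; inconclusive = no clear call, values can overlap the other calls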;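 also: cells exposed to compound for four days before flow analysis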
HNF4A DNA FP = change in binding of human HNF4 alpha to DNA | 360,000 tested, 0.3% active | P41235 | HNF4a-FITC DNA binding, fluorescence polarization, 1 h | activity change, % at 10 µM; in the data active = activity change above about 30%, passing the limit was not always enough
Exocytosis inh = lytic granule exocytosis inhibition; TALL-104 LAMP-1 surface exposure, flow cytometry; cells stimulated with thapsigargin and PMA; inhibition, % at 10 µM; 360,000 tested, 0.66% active; AID 651702;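 active = inhibition above about 55%, limit read from the data; inconclusive = no clear call, values can overlap the other calls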
H9c2 protect = myocardial damage modulation in H9c2 cells; protection from H2O2 cell death, % at 20 µM; H9c2 cardiomyocytes, H2O2 injury protection, ATPLite, 2 h; 360,000 tested, 0.63% active;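 active = compounds giving at least 50% protection of heart cells from peroxide-induced death in the single-dose screen, raw or plate-pattern-corrected value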;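 also: 0% = DMSO wells with peroxide and 100% = DMSO wells without peroxide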
DSG3 Ab inh = human desmoglein-3 autoantibody binding inhibition; P32926; DSG3-coupled beads, scFv-anti-DSG3-GFP binding, flow cytometry; active compounds read low; binding (percent of control), % at 10 µM; 310,000 tested, 0.48% active; AID 588358;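 active = binding more than 3 SD below its plate's average and above zero; inconclusive = below that plate limit but binding exactly zero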;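 also: hits lower antibody fragment binding to DSG3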
SENP1 inh = inhibitors of human SENP1 SUMO protease catalytic domain; inhibition, % at 10 µM; recombinant SENP1 catalytic domain, CyPet-SUMO1-YPet FRET cleavage; Q9P0U3; 360,000 tested, 0.21% active;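 active = inhibition at least 30% at 10 µM, raw YFP signal under a set limit, fluorescence ratio 0.5 to 1.5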;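 also: 0% = enzyme with DMSO and 100% = no enzyme wells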
Target sequence (Q9P0U3 419-644 limits assumed): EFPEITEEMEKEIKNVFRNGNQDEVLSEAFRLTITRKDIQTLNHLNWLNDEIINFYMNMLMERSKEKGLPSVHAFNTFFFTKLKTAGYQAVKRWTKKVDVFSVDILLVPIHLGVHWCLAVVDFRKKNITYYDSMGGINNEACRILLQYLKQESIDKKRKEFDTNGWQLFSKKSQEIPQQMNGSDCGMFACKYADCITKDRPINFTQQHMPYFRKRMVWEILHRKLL
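Material – human SENP1 catalytic domain · Input – SENP1 enzyme, 20 pM final · Compound dosing – single concentration of 10 µM compound, 0.5% DMSO final · Timing – enzyme reaction for 50 min at room temperature, dark · Measured by – FRET fluorescence in CFP and YFP emission channels · Control set – no-enzyme wells low, DMSO-plus-enzyme wells high control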
Numbers without * were called inactive; i = inactive; ? = inconclusive; . = no result shown; + = active, no number.

SMILES | Myeloid diff 2 | HNF4A DNA FP | Exocytosis inh | H9c2 protect | DSG3 Ab inh | SENP1 inh
CN(CC1COc2ccccc2O1)c1nc(-c2cccnc2)nc2ccccc12 (stereo not given) | i | 4 | 87* | 90* | 111 | 0
COc1ccc2[nH]c3c(c2c1)CCNC3C (stereo not given) | i | 3 | -3 | 2 | 100 | 0
Oc1ccc2c3c1OC1c4oc5ccccc5c4C[C@@]4(O)[C@@H](C2)N(CC2CC2)CC[C@]314 (stereo not given in full) | . | 1 | 7 | 3 | 101 | -1
COC1CCC(OC2CC(C3(C)CCC4(CC(O)C(C)C(C(C)/C=C(\C)C(=O)C(C)CC(C)C(=O)O)O4)O3)OC3(OC(C4OC(O)(CO)C(C)CC4C)CC3C)C2C)OC1C (stereo not given) | . | 1 | 78* | -19 | 90 | 0
O=c1c2ccccc2nc(/C=C/c2ccccc2)n1-c1ccc(O)cc1 | i | 4 | -4 | 14 | 112 | -1
CCCC(=O)NC(Oc1ccc(C(C)=O)cc1)C(Cl)(Cl)Cl (stereo not given) | i | 3 | -3 | 12 | 100 | 1
CCC(CO)Nc1ccc([N+](=O)[O-])c2cccnc12 (stereo not given) | i | 8 | -1 | 5 | 98 | -42
CC[N+](CC)(CC#CCO)CC#Cc1ccccc1 | i | 1 | -3 | 12 | 100 | 2
Cc1ccc(Sc2ccc(C=C3C(=O)N(C)C(=O)N(C)C3=O)o2)cc1 | i | 0 | 74* | -4 | 120 | -1
O=C1NC(=O)C(=Cc2ccc(-c3ccccc3[N+](=O)[O-])o2)C(=O)N1 | i | -2 | 76* | -2 | 103 | 1
CC1=C(O)C(=O)C=C2C1=CC=C1C2(C)CCC2(C)C3CC(C)(C(=O)O)CCC3(C)CCC12C (stereo not given) | ? | -7 | 106* | -16 | 90 | -2
O=[N+]([O-])c1ccc(N2CCCCCC2)c2nonc12 | i | -85 | 2 | -5 | 266 | 84
CCN(CC)CCCN=Cc1c(O)n(-c2ccccc2F)c(=O)[nH]c1=O | i | 0 | -1 | -1 | 103 | 2
Cc1ccc(C(=O)n2cc(CCN3CCS(=O)(=O)CC3)c3ccccc32)cc1 | i | 2 | -3 | 2 | 102 | 2
NC(=S)N/N=C/c1coc2ccccc2c1=O | i | -1 | 8 | -3 | 101 | -3
CC(C)(O)C1C2OC(=O)C1C1(O)CC3OC34C(=O)OC2C14C (stereo not given) | ? | 1 | -5 | -12 | 99 | 1
O=C1NC(=O)C(=Cc2ccccc2[N+](=O)[O-])C(=O)N1 | i | -6 | -7 | -1 | 99 | -6
O/N=C1\CCC2CN(C3CCCCC3)CC2C1 (stereo not given) | i | 2 | 1 | 15 | 12* | 1
O=c1[nH]sc2cc(F)ccc12 | ? | 0 | 33 | -18 | 4.9* | 1
COCCCn1c(N)c(C(=O)Nc2sc3c(c2C(=O)OC)CCCC3)c2nc3ccccc3nc21 | i | 10 | 7 | 93* | 102 | -25
O=c1[nH]c(O)c(N=Nc2ccc3c(c2)OCCO3)c(=O)[nH]1 | i | 17 | 1 | -14 | 105 | 39*
Cc1ccc(NC(=O)CC[C@H]2O[C@@H](n3cnc4c(NC(=O)c5ccccc5)ncnc43)[C@H](O)[C@@H]2O)cc1C | i | 1 | -2 | -1 | . | 3
Cc1ccc2c(c1)C1CN(C)CCC1N2C(=O)/C=C/c1ccc2c(c1)OCO2 (stereo not given) | i | -3 | 8 | 7 | 96 | 1
Cc1cc(Cl)nc(N)n1 | i | -2 | 0 | 6 | 110 | 3
O=C1NC(=S)NC(=O)C1=Cc1ccc(Br)s1 | i | -9 | 72* | -18 | 100 | -5
O=c1cc(C(F)(F)F)c2cc3c4c(c2o1)CCCN4CCC3 | + | -73 | -1 | -5 | 131 | -14
